Assay results taken from ChEMBL document CHEMBL4689842, “EUbOPEN Chemogenomics Library wave 1” (2021).
Where “and” joins values, the source holds several entries; their conditions need not be identical. Equal entries are not always repeated.

Tested on: HEK-293T
Assay: Multiplex assay against HEK293T;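 as to Population Tubulin-Different-Phenotype (%): share of the cells with healthy nuclei that show this phenotype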
Type: toxicity, cell-based
Details: human
Method in brief: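 Imaging took place on a CQ1 microscope at 37°C and 5% CO2 once compound had been added to live cells stained at seeding with Hoechst33342, BioTracker Green Microtubule Cytoskeleton Dye, MitoTracker Red and Annexin V Alexa Fluor 680. CellPathfinder machine-learning gating classed cells as Hoechst high-intensity objects or normal cells, classed normal cells as having healthy, pyknosed or fragmented nuclei, and classed pyknosed cells as mitotic or apoptotic. Tubulin, mitochondrial-mass and membrane-permeability phenotypes are per cents of the healthy-nucleus cells.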

[1] = 12 h, 1 µM, compound concentration 1 uM, replicate 1
[2] = 12 h, 1 µM, compound concentration 1 uM, replicate 2
[3] = 12 h, 10 µM, compound concentration 10 uM, replicate 1
[4] = 12 h, 10 µM, compound concentration 10 uM, replicate 2
[5] = 24 h, 1 µM, compound concentration 1 uM, replicate 1
[6] = 24 h, 1 µM, compound concentration 1 uM, replicate 2
[7] = 24 h, 10 µM, compound concentration 10 uM, replicate 1
[8] = 24 h, 10 µM, compound concentration 10 uM, replicate 2
[9] = 48 h, 1 µM, compound concentration 1 uM, replicate 1
[10] = 48 h, 1 µM, compound concentration 1 uM, replicate 2
[11] = 48 h, 10 µM, compound concentration 10 uM, replicate 1
[12] = 48 h, 10 µM, compound concentration 10 uM, replicate 2

Nc1c(C(=O)NCc2ccc(C(=O)NCCCC3CCCCC3)cc2)cnn1-c1ccccc1 [SR-318]
Population Apoptotic (%) [1]: 38% and 53% and 33%
Population Fragmented Nuclei (%) [1]: 11% and 10%
Population Healthy Nuclei (%) [1]: 45% and 28% and 41%
Population Hoechst High Intensity Objects (%) [1]: 13% and 14% and 11%
Population Membrane Permeable-Phenotype (%) [1]: 1%
Population Mitochondria Different-Phenotype (%) [1]: 68% and 75% and 77%
Population Mitotic Cells (%) [1]: 61% and 46% and 66%
Population Normal (%) [1]: 86% and 85% and 88%
Population Pyknosed Nuclei (%) [1]: 45% and 60% and 48%
Population Tubulin-Different-Phenotype (%) [1]: 37% and 47% and 50%
Total Cell Count [1]: 564 and 341 and 583
Population Apoptotic (%) [2]: 8% and 14% and 10%
Population Fragmented Nuclei (%) [2]: 9% and 6%
Population Healthy Nuclei (%) [2]: 39% and 42% and 51%
Population Hoechst High Intensity Objects (%) [2]: 4% and 5% and 2%
Population Membrane Permeable-Phenotype (%) [2]: 8% and 6% and 4%
Population Mitochondria Different-Phenotype (%) [2]: 22% and 14% and 17%
Population Mitotic Cells (%) [2]: 91% and 85% and 89%
Population Normal (%) [2]: 95% and 94% and 97%
Population Pyknosed Nuclei (%) [2]: 51% and 47% and 41%
Population Tubulin-Different-Phenotype (%) [2]: 18% and 20% and 15%
Total Cell Count [2]: 208 and 203 and 249
Population Apoptotic (%) [3]: 43% and 67% and 60%
Population Fragmented Nuclei (%) [3]: 13% and 17% and 12%
Population Healthy Nuclei (%) [3]: 21% and 14% and 18%
Population Hoechst High Intensity Objects (%) [3]: 16% and 13% and 15%
Population Membrane Permeable-Phenotype (%) [3]: 5% and 2% and 1%
Population Mitochondria Different-Phenotype (%) [3]: 97% and 100% and 94%
Population Mitotic Cells (%) [3]: 56% and 32% and 39%
Population Normal (%) [3]: 83% and 86% and 84%
Population Pyknosed Nuclei (%) [3]: 64% and 68%
Population Tubulin-Different-Phenotype (%) [3]: 90% and 89% and 92%
Total Cell Count [3]: 492 and 305 and 342
Population Apoptotic (%) [4]: 42% and 40% and 53%
Population Fragmented Nuclei (%) [4]: 2% and 5%
Population Healthy Nuclei (%) [4]: 31% and 23%
Population Hoechst High Intensity Objects (%) [4]: 6% and 3%
Population Membrane Permeable-Phenotype (%) [4]: 7% and 4%
Population Mitochondria Different-Phenotype (%) [4]: 82% and 78% and 79%
Population Mitotic Cells (%) [4]: 57% and 59% and 46%
Population Normal (%) [4]: 93% and 96%
Population Pyknosed Nuclei (%) [4]: 66% and 62% and 70%
Population Tubulin-Different-Phenotype (%) [4]: 78% and 84%
Total Cell Count [4]: 272 and 248 and 191
Population Apoptotic (%) [5]: 42% and 41% and 52%
Population Fragmented Nuclei (%) [5]: 12% and 10% and 16%
Population Healthy Nuclei (%) [5]: 40% and 46% and 27%
Population Hoechst High Intensity Objects (%) [5]: 15% and 12%
Population Membrane Permeable-Phenotype (%) [5]: 3% and 1% and 5%
Population Mitochondria Different-Phenotype (%) [5]: 71% and 56% and 69%
Population Mitotic Cells (%) [5]: 57% and 58% and 47%
Population Normal (%) [5]: 84% and 87%
Population Pyknosed Nuclei (%) [5]: 46% and 43% and 55%
Population Tubulin-Different-Phenotype (%) [5]: 48% and 34% and 54%
Total Cell Count [5]: 634 and 591 and 363
Population Apoptotic (%) [6]: 11% and 13% and 5%
Population Fragmented Nuclei (%) [6]: 5% and 9% and 6%
Population Healthy Nuclei (%) [6]: 64% and 62% and 70%
Population Hoechst High Intensity Objects (%) [6]: 2%
Population Membrane Permeable-Phenotype (%) [6]: 7%
Population Mitochondria Different-Phenotype (%) [6]: 14% and 23% and 18%
Population Mitotic Cells (%) [6]: 88% and 86% and 94%
Population Normal (%) [6]: 97%
Population Pyknosed Nuclei (%) [6]: 30% and 27% and 22%
Population Tubulin-Different-Phenotype (%) [6]: 22% and 26% and 15%
Total Cell Count [6]: 245 and 241 and 330
Population Apoptotic (%) [7]: 50% and 60% and 64%
Population Fragmented Nuclei (%) [7]: 18% and 20%
Population Healthy Nuclei (%) [7]: 22% and 16% and 17%
Population Hoechst High Intensity Objects (%) [7]: 19% and 15% and 14%
Population Membrane Permeable-Phenotype (%) [7]: 0%
Population Mitochondria Different-Phenotype (%) [7]: 98% and 97% and 96%
Population Mitotic Cells (%) [7]: 49% and 39% and 35%
Population Normal (%) [7]: 80% and 84% and 85%
Population Pyknosed Nuclei (%) [7]: 58% and 63% and 61%
Population Tubulin-Different-Phenotype (%) [7]: 94% and 86% and 90%
Total Cell Count [7]: 489 and 314 and 331
Population Apoptotic (%) [8]: 61% and 57% and 59%
Population Fragmented Nuclei (%) [8]: 6% and 3%
Population Healthy Nuclei (%) [8]: 42% and 47% and 50%
Population Hoechst High Intensity Objects (%) [8]: 4% and 5%
Population Membrane Permeable-Phenotype (%) [8]: 3% and 1% and 2%
Population Mitochondria Different-Phenotype (%) [8]: 90% and 89% and 87%
Population Mitotic Cells (%) [8]: 38% and 42% and 40%
Population Normal (%) [8]: 95% and 94%
Population Pyknosed Nuclei (%) [8]: 50% and 49% and 46%
Population Tubulin-Different-Phenotype (%) [8]: 93%
Total Cell Count [8]: 222 and 291 and 281
Population Apoptotic (%) [9]: 50% and 32% and 31%
Population Fragmented Nuclei (%) [9]: 17% and 13% and 15%
Population Healthy Nuclei (%) [9]: 35% and 64% and 52%
Population Hoechst High Intensity Objects (%) [9]: 15% and 9% and 12%
Population Membrane Permeable-Phenotype (%) [9]: 0%
Population Mitochondria Different-Phenotype (%) [9]: 46% and 27% and 47%
Population Mitotic Cells (%) [9]: 50% and 67% and 68%
Population Normal (%) [9]: 84% and 90% and 87%
Population Pyknosed Nuclei (%) [9]: 46% and 21% and 32%
Population Tubulin-Different-Phenotype (%) [9]: 28% and 25% and 40%
Total Cell Count [9]: 384 and 851 and 794
Population Apoptotic (%) [10]: 20% and 10% and 15%
Population Fragmented Nuclei (%) [10]: 7% and 9% and 3%
Population Healthy Nuclei (%) [10]: 82% and 81%
Population Hoechst High Intensity Objects (%) [10]: 4%
Population Membrane Permeable-Phenotype (%) [10]: 3% and 1%
Population Mitochondria Different-Phenotype (%) [10]: 9% and 7% and 13%
Population Mitotic Cells (%) [10]: 79% and 89% and 84%
Population Normal (%) [10]: 95%
Population Pyknosed Nuclei (%) [10]: 10% and 9% and 15%
Population Tubulin-Different-Phenotype (%) [10]: 24% and 17% and 22%
Total Cell Count [10]: 386 and 610 and 321
Population Apoptotic (%) [11]: 68% and 72% and 52%
Population Fragmented Nuclei (%) [11]: 28% and 25%
Population Healthy Nuclei (%) [11]: 22% and 19% and 26%
Population Hoechst High Intensity Objects (%) [11]: 13% and 18% and 16%
Population Membrane Permeable-Phenotype (%) [11]: 0%
Population Mitochondria Different-Phenotype (%) [11]: 98% and 96% and 95%
Population Mitotic Cells (%) [11]: 31% and 27% and 47%
Population Normal (%) [11]: 86% and 81% and 84%
Population Pyknosed Nuclei (%) [11]: 48% and 55%
Population Tubulin-Different-Phenotype (%) [11]: 98% and 94% and 82%
Total Cell Count [11]: 329 and 319 and 500
Population Apoptotic (%) [12]: 66%
Population Fragmented Nuclei (%) [12]: 5% and 7% and 8%
Population Healthy Nuclei (%) [12]: 69% and 65% and 61%
Population Hoechst High Intensity Objects (%) [12]: 3% and 6%
Population Membrane Permeable-Phenotype (%) [12]: 2% and 1%
Population Mitochondria Different-Phenotype (%) [12]: 85% and 90% and 93%
Population Mitotic Cells (%) [12]: 33%
Population Normal (%) [12]: 96% and 93%
Population Pyknosed Nuclei (%) [12]: 25% and 26% and 30%
Population Tubulin-Different-Phenotype (%) [12]: 95%
Total Cell Count [12]: 373 and 318 and 253
